Measurements from PubChem BioAssay.
Activity calls are given as the source filed them.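 How the source made its calls, unless noted: active means viability loss from added drug above about 55%, and viability with drug at most 40%, in both replicates (limit read from the data, passing the limit was not always enough); inconclusive means both conditions met in only one replicate; inactive means neither replicate meets both conditions.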

Experiments:
[1] = reducers of endogenous Her2 protein level, primary screen, SKBR3 breast tumor cells, AlphaScreen, ATP viability (AID 461;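 active means Her2 level under about 52% in both replicate screens, with viability over 70% of control, limit read from the data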;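 on Her2 level: lower value means less Her2 protein in the cells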;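 on viability: percent of carrier control wells set as 100% viability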); details: 18-24 h, measured here: SKBR3 viability, ATP luminescence, at 10 µM
[2] = biological target: Receptor tyrosine-protein kinase erbB-2 (Homo sapiens) (UniProt P04626); experiment: as above; details: 18-24 h, at 10 µM, stronger effect = lower value
Receptor tyrosine-protein kinase erbB-2 (Homo sapiens), sequence (P04626 whole entry, looked up): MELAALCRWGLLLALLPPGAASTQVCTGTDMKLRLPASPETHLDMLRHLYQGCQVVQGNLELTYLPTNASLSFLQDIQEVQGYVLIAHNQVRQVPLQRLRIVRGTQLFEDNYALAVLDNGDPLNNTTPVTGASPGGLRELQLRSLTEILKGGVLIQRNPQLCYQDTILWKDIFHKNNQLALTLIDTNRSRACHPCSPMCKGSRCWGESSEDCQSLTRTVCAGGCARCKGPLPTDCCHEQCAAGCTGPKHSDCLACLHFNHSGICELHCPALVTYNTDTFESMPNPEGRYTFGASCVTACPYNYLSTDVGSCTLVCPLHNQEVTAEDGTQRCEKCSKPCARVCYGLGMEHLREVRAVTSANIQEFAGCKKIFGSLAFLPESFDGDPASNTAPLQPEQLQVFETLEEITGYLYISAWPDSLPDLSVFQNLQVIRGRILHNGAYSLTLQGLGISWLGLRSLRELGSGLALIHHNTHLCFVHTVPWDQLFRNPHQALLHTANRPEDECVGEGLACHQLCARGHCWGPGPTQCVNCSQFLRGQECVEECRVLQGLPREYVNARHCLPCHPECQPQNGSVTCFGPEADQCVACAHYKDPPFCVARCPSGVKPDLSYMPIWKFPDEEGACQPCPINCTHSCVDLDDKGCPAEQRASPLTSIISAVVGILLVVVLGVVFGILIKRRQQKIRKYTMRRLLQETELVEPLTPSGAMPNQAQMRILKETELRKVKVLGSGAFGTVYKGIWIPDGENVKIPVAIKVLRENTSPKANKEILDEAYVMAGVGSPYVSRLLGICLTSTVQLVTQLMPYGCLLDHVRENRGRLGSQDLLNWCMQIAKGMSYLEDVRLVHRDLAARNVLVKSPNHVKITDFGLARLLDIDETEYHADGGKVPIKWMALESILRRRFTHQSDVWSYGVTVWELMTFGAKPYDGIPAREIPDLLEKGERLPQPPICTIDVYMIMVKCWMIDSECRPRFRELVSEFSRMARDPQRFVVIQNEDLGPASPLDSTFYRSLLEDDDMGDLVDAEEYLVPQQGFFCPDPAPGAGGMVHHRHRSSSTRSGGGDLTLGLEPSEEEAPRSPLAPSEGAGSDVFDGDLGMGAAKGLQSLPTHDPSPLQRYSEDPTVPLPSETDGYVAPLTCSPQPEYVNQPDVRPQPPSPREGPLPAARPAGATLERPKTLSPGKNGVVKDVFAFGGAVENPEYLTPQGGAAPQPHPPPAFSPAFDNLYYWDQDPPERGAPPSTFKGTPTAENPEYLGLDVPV

[3] = SK-BR-3 cell growth inhibitors, pilot screen, 24 h, human (AID 572;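 active means viability at or below 10% of carrier control in both of two separate runs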;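 further: compound exposure lasted between 18 and 24 h rather than exactly 24 h; 100% = carrier-treated control wells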); details: SK-BR-3 viability, CellTiter-Glo luminescence, at 10 µM, stronger effect = lower value
[4] = HUVEC growth inhibition – cell-based, human, primary screen (AID 575;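 active means viability at or below 30% in both replicate assays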;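 further: 100% = median of untreated cell wells with 0.1% DMSO on each plate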); details: HUVEC proliferation, CellTiter-Glo luminescence, 72 h; at 10 µM; stronger effect = lower value
Summary of the method: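 system = HUVEC primary cells | amount = 1250 cells/well | buffer or medium = supplemented EBM, 2% fetal bovine serum | dosing = single-point 10 µM, DMSO 0.1% final | times = 72 h compound incubation | detection = CTG luminescence | read-out = % viability relative to median vehicle-well signal on each plate | control set = vehicle and MePR control wells | format = collagen-coated 384-well format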

[5] = growth inhibitors of H69AR lung tumor, primary screen, human, duplicate replicates (AID 580;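 active means viability at or under a set limit in both replicates, limit being median viability minus 3 SD, cut at about 48% in these data, passing the limit was not always enough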;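 further: 100% = mean luminescence of untreated wells and 0% = no signal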); details: H69AR lung tumor cells viability, ATP luminescence, 72 h; at 10 µM; stronger effect = lower value
[6] = reversal of MRP1-mediated doxorubicin resistance, pilot screen, H69AR cells, doxorubicin co-treatment (AID 601); details: CellTiter-Glo, 72 h, at 10 µM; for differential viability (reversal): stronger effect = higher value
[7] = 384-well plate pilot, post-Golgi transport modulator project, inhibition of yeast transport mutant growth (AID 636; in the data active means inhibition above about 31%); details: absorbance 615 nm, about 18 h, stronger effect = higher value
[8] = growth suppression of yeast trafficking mutant, preliminary HTS, modulators of trafficking downstream of Golgi apparatus project, 1536-format plate, OD 615 nm (AID 637; in the data active means inhibition above about 30%); details: yeast transport mutant growth, absorbance 615 nm, 18 h; stronger effect = higher value
[9] = H69AR cells + 2 uM doxorubicin, measured here: viability with 2 uM doxorubicin, stronger effect = lower value
[10] = H69AR cells, compound alone cytotoxicity

Structure (SMILES) | viability [1] | Her2 level [2] | viability [3] | viability [4] | viability [5] | differential viability (reversal) ([6]; H69AR cells + 2 uM doxorubicin) | viability [6, 9] | viability [6, 10] | inhibition [7] | inhibition [8]
CCOC(=O)C1=C(C)NC(C)=C(C(=O)OCC)C1c1cc(N)ccc1OC(F)F | 78.5% | 108% (inactive) | 78.5% (inactive) | 76.6% (inactive) | 111% (inactive) | 4.41% (inactive) | 106% | 111% | 0.91% (inactive) | -7.21% (inactive)
Cc1ccc(N(CC(=O)NCC2CCCO2)S(C)(=O)=O)cc1Cl (stereo not given) | 106% | 82.5% (inactive) | 106% (inactive) | 99.1% (inactive) | 89.2% (inactive) | -3.35% (inactive) | 92.6% | 89.2% | 1.41% (inactive) | -3% (inactive)
CCc1ccc(NC(=O)CSc2nnc(Cc3cccn3C)n2-c2ccc(OC)cc2)cc1 | 86% | 75% (inactive) | 86% (inactive) | 61.1% (inactive) | 95.6% (inactive) | -4.31% (inactive) | 99.9% | 95.6% | 1.03% (inactive) | 4.5% (inactive)
CCn1c(SCC(=O)N2CCOCC2)nc2c(c1=O)SC(C)C2 (stereo not given) | 95% | 112% (inactive) | 95% (inactive) | 97.3% (inactive) | 88% (inactive) | 6.23% (inactive) | 81.7% | 88% | -7.53% (inactive) | -4.92% (inactive)
c1cn2cc(CSC3CCCCC3)nc2s1 | 84% | 80% (inactive) | 84% (inactive) | 86.5% (inactive) | 97.2% (inactive) | 10.9% (inactive) | 86.4% | 97.2% | -7.16% (inactive) | 6.35% (inactive)
COc1ccc(S(=O)(=O)N2CCN(CC(=O)Nc3ccc(C)c(F)c3)CC2)cc1 | 89.5% | 93.5% (inactive) | 89.5% (inactive) | 86.4% (inactive) | 25.5% (active) | -25.9% (inactive) | 51.4% | 25.5% | -5.2% (inactive) | -1.94% (inactive)
CCC(=O)N1CCCc2cc(S(=O)(=O)N3CCCc4ccccc43)ccc21 | 89.5% | 76.5% (inactive) | 89.5% (inactive) | 87.2% (inactive) | 77.6% (inactive) | -3.92% (inactive) | 81.5% | 77.6% | -2.76% (inactive) | -2.1% (inactive)
OCCNCC(O)Cn1ccc2ccccc21 (stereo not given) | 118% | 94.5% (inactive) | 118% (inactive) | 107% (inactive) | 88.6% (inactive) | 0.01% (inactive) | 88.6% | 88.6% | -3.77% (inactive) | -0.16% (inactive)
Cc1nn(-c2ccc(Cl)cc2)c2sc(C(=O)N3CCN(c4ccccn4)CC3)cc12 | 103% | 80% (inactive) | 103% (inactive) | 51.6% (inactive) | 67.2% (inactive) | 9.58% (inactive) | 57.6% | 67.2% | -5.84% (inactive) | -2.54% (inactive)
CCc1nnc(NC(=O)c2ccc(COc3ccc(C)cc3)o2)s1 | 104% | 93.5% (inactive) | 104% (inactive) | 99.5% (inactive) | 106% (inactive) | -4.93% (inactive) | 111% | 106% | -3.01% (inactive) | -3.17% (inactive)
COc1nc(OC)nc(N2CCC(C(=O)NC3CCCCCC3)CC2)n1 | 95.5% | 102% (inactive) | 95.5% (inactive) | 104% (inactive) | 105% (inactive) | 4.45% (inactive) | 100% | 105% | 3.6% (inactive) | -2.3% (inactive)
CCCC(O)(CCN(C)C)c1ccc(OC)cc1 (stereo not given) | 89% | 79.5% (inactive) | 89% (inactive) | 98.5% (inactive) | 88.3% (inactive) | 4.26% (inactive) | 84% | 88.3% | -0.26% (inactive) | 0.48% (inactive)
Nc1nnc(-c2cn(-c3ccccc3)nc2-c2ccccc2)o1 | 73% | 131% (inactive) | 73% (inactive) | 77.3% (inactive) | 91.2% (inactive) | 10.7% (inactive) | 80.5% | 91.2% | 2.47% (inactive) | -15.5% (inactive)
CCOC(=O)CNC(=O)Nc1ccccc1C(=O)OC | 116% | 86.5% (inactive) | 116% (inactive) | 96.7% (inactive) | 94.1% (inactive) | 8.77% (inactive) | 85.3% | 94.1% | -2.5% (inactive) | 1.29% (inactive)
CCCCCc1c(C)nc(Nc2nc(C)c3cc(OC)ccc3n2)[nH]c1=O | 92.5% | 85.5% (inactive) | 92.5% (inactive) | 55.2% (inactive) | 78% (inactive) | 22.3% (inactive) | 55.7% | 78% | -7.7% (inactive) | 11.1% (inactive)
Cn1c(/C(C#N)=C/Nc2ccccn2)nc2ccccc21 | 75% | 106% (inactive) | 75% (inactive) | 110% (inactive) | 73.5% (inactive) | -12.4% (inactive) | 85.9% | 73.5% | 4.47% (inactive) | 29.5% (inactive)
Cc1cc2c(cc1C)C(=O)NC(C)(C)C2 | 104% | 98% (inactive) | 104% (inactive) | 79.4% (inactive) | 95.2% (inactive) | -13.8% (inactive) | 109% | 95.2% | -2.7% (inactive) | -1.15% (inactive)
O=S(=O)(c1ccc(F)c(Cl)c1)N1CCCC1 | 100% | 71% (inactive) | 100% (inactive) | 93.9% (inactive) | 92.2% (inactive) | 3.06% (inactive) | 89.2% | 92.2% | -5.68% (inactive) | 0.16% (inactive)
COc1ccccc1OCCSc1nc2ccccc2c(=O)[nH]1 | 81.5% | 105% (inactive) | 81.5% (inactive) | 84.6% (inactive) | 95.2% (inactive) | 15.1% (inactive) | 80.1% | 95.2% | -3.97% (inactive) | -4% (inactive)
COC(=O)c1ccccc1NC(=O)CSc1nc2c(c(=O)n(C)c(=O)n2C)n1C | 86% | 124% (inactive) | 86% (inactive) | 101% (inactive) | 97% (inactive) | 3.48% (inactive) | 93.5% | 97% | 5.26% (inactive) | 26.5% (inactive)
O=C(Cn1c(=O)n(Cc2ccc3c(c2)OCO3)c(=O)c2ccccc21)N1CCCc2ccccc21 | 87.5% | 80.5% (inactive) | 87.5% (inactive) | 66.5% (inactive) | 82.2% (inactive) | 3.96% (inactive) | 78.3% | 82.2% | -0.39% (inactive) | 1.8% (inactive)
COc1ccc(-n2c(SCC(=O)Nc3ccc(C(=O)O)cc3)nnc2-c2cccs2)cc1 | 112% | 94% (inactive) | 112% (inactive) | 99.4% (inactive) | 109% (inactive) | 15.2% (inactive) | 93.4% | 109% | -1.97% (inactive) | -4.36% (inactive)
CCN1CCN(Cc2ccc(NC(=O)Nc3ccc(SC)cc3)cc2)CC1 | 97.5% | 82.5% (inactive) | 97.5% (inactive) | 62% (inactive) | 98.4% (inactive) | 18.2% (inactive) | 80.1% | 98.4% | -4.93% (inactive) | 1.94% (inactive)
CCOC(=O)CN1CC23C=CC(O2)C(C(=O)Nc2ccc(OC)cc2OC)C3C1=O (stereo not given) | 99% | 99% (inactive) | 99% (inactive) | 93.7% (inactive) | 98.9% (inactive) | 5.06% (inactive) | 93.9% | 98.9% | -0.77% (inactive) | 1.83% (inactive)
Cc1ccc2[nH]c(=O)c(CN(CCCN3CCOCC3)C(=O)Nc3cccc(Cl)c3)cc2c1 | 75.5% | 75% (inactive) | 75.5% (inactive) | 47% (inactive) | 55.4% (inactive) | 5.47% (inactive) | 49.9% | 55.4% | -3.33% (inactive) | 2.13% (inactive)
CCc1cc(C)cc(OCCNC(=O)c2ncn[nH]2)c1 | 117% | 110% (inactive) | 117% (inactive) | 89.7% (inactive) | 90.8% (inactive) | 9.78% (inactive) | 81.1% | 90.8% | -3.95% (inactive) | -1.29% (inactive)
CC(C)(C)NC(=O)Nc1ccccc1C(N)=O | 110% | 108% (inactive) | 110% (inactive) | 103% (inactive) | 110% (inactive) | 7.05% (inactive) | 103% | 110% | -2.27% (inactive) | -5% (inactive)
CCC(=O)N1CCc2cc(S(=O)(=O)CCC(=O)Nc3c(C)n(C)n(-c4ccccc4)c3=O)ccc21 | 96% | 104% (inactive) | 96% (inactive) | 89.8% (inactive) | 94% (inactive) | 6.7% (inactive) | 87.3% | 94% | -2.93% (inactive) | -10.7% (inactive)
